Measured values from ChEMBL document CHEMBL4396918, “Identification of a potent small-molecule inhibitor of bacterial DNA repair that potentiates quinolone antibiotic activity in methicillin-resistant Staphylococcus aureus” (Bioorg Med Chem, 2019).
Calls of active or inactive are those of the source. No cut-off for these calls is given here.

How the values were obtained:
Staphylococcus aureus [1] = assay: Potentiation of ciprofloxacin-induced antibacterial activity against methicillin resistant Staphylococcus aureus USA300 JE2 assessed as fold reduction in ciprofloxacin EC50 incubated for 18 hrs in presence of 0.5 times MIC ciprofloxacin by broth microdilution method relative to ciprofloxacin; assay type: functional
[2] = Ratio of EC50 for antibacterial activity against Escherichia coli K-12 BW25113 to EC50 for Staphylococcus aureus SH1000; assay type: functional
[3] = system: Staphylococcus aureus subsp. aureus USA300; conditions: JE2, 66 uM
[4] = system: Staphylococcus aureus subsp. aureus USA300; assay: Inhibition of AddAB in Staphylococcus aureus USA300 JE2 transformed with pCN34 PrecA-gfp reporter plasmid assessed as decrease in cell number at 66 uM measured at 15 mins interval for 17 hrs by GFP reporter gene assay
Procedure, shortened: (§1)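 S. aureus JE2 carrying a recA-promoter GFP reporter. […] Cell number was read as OD600 and SOS activation as GFP fluorescence, then normalized as fluorescence per cell. Mean ± SEM, n = 3 biological replicates.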

Escherichia coli = assay: Inhibition of Escherichia coli DNA topoisomerase IV using supercoiled pQE80L as substrate at 12.5 uM incubated for 30 mins by ethidium bromide staining-based agarose gel electrophoresis method
[5] = molecular target: T1, DNA gyrase (Escherichia coli) (UniProt P0AES6+P0AES4); assay: Inhibition of Escherichia coli DNA gyrase (A2B2 tetramer) at 12.5 uM using relaxed pBR322 as substrate preincubated for 30 mins followed by enzyme addition by SYBR staining-based agarose gel electrophoresis method; assay type: protein-complex assay
Procedure, shortened: (§2)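 Supercoiling of relaxed pBR322 by DNA gyrase, with products (relaxed, […], supercoiled) resolved by agarose gel electrophoresis. Supercoiled fraction quantified by densitometry. Mean ± SEM of 3 technical replicates.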

[6] = molecular target: T1, DNA gyrase (Escherichia coli); assay: Inhibition of Escherichia coli DNA gyrase (A2B2 tetramer) assessed as Fraction supercoiled at 12.5 uM using relaxed pBR322 as substrate preincubated for 30 mins followed by enzyme addition by SYBR staining-based agarose gel electrophoresis method; assay type: protein-complex assay; procedure, shortened: as §2
[7] = Inhibition of N-terminal his6-tagged AddB (unknown origin) expressed in Escherichia coli BL21 cells transformed with pET28 plasmid by Western blot based pull down assay
Procedure, shortened: (§3)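 Pulldown from E. coli SoluBL21 expressing StrepII-tagged AddA and His6-tagged AddB from pET28b+, induced overnight at 16 °C. Lysates were obtained by sonication and incubated with compound-functionalized Sepharose or DMSO-treated, Tris-quenched control beads. Beads were washed three times in lysis buffer and eluted in SDS-PAGE sample buffer. Western blots used anti-His6 and anti-StrepII detection.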

[8] = Inhibition of N-terminal strep2-tagged AddA (unknown origin) expressed in Escherichia coli BL21 cells transformed with pET28 plasmid by Western blot based pull down assay; procedure, shortened: as §3
Staphylococcus aureus [9] = assay: Synergistic antibacterial activity against Staphylococcus aureus USA300 JE2 assessed as dose reduction index at 100 uM at 1:1 test compound to ciprofloxacin measured every 30 mins for 17 hrs; assay type: functional
Procedure, shortened: (§4)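 OD600 recorded over 17 h at 37 °C. Exponential-phase growth rate used for dose–response EC50 fitting. Combination index and dose-reduction index calculated by the Chou–Talalay method versus fraction affected.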

Staphylococcus aureus [10] = assay: Synergistic antibacterial activity against Staphylococcus aureus USA300 JE2 assessed as ciprofloxacin dose reduction index at 100 uM at 1:1 test compound to ciprofloxacin measured every 30 mins for 17 hrs; assay type: functional; procedure, shortened: as §4
Staphylococcus aureus [11] = assay: Synergistic antibacterial activity against Staphylococcus aureus USA300 JE2 assessed as dose reduction index at 100 uM at 1:2 test compound to ciprofloxacin measured every 30 mins for 17 hrs; assay type: functional; procedure, shortened: as §4
Staphylococcus aureus [12] = assay: Synergistic antibacterial activity against Staphylococcus aureus USA300 JE2 assessed as ciprofloxacin dose reduction index at 100 uM at 1:2 test compound to ciprofloxacin measured every 30 mins for 17 hrs; assay type: functional; procedure, shortened: as §4
[13] = system: Staphylococcus aureus subsp. aureus USA300; assay: Inhibition of AddAB in Staphylococcus aureus USA300 JE2 transformed with pCN34 PrecA-gfp reporter plasmid assessed as inhibition of SOS response by measuring reduction in green fluorescence per cell at 66 uM measured at 15 mins interval for 17 hrs by GFP reporter gene assay; procedure, shortened: as §1

| Compound | fold change (FC) (Staphylococcus aureus [1]) | Ratio EC50 [2] | further results |
| --- | --- | --- | --- |
| CCn1cc(C(=O)O)c(=O)c2cnc(N3CCN(C(=S)Nc4cc(C(F)(F)F)cc(C(F)(F)F)c4)CC3)nc21 | >4 | >10 |  |
| O=C(O)c1cn(C2CC2)c2cc(N3CCN(C(=S)Nc4ccc([N+](=O)[O-])cc4)CC3)c(F)cc2c1=O | 20 |  |  |
| O=C(O)c1cn(C2CC2)c2cc(N3CCN(C(=S)Nc4cccc(Cl)c4)CC3)c(F)cc2c1=O | >3 | 2 - 5 |  |
| O=C(O)c1cn(C2CC2)c2cc(N3CCN(C(=S)Nc4cccc(C(F)(F)F)c4)CC3)c(F)cc2c1=O | >3 | 2 - 5 |  |
| O=C(O)c1cn(C2CC2)c2cc(N3CCNCC3)c(F)cc2c1=O |  |  | inhibition [3]: Active; inhibition [4]: Active; inhibition (Escherichia coli): Active |
| CCn1cc(C(=O)O)c(=O)c2cnc(N3CCN(C(=S)Nc4cc(Cl)cc(Cl)c4)CC3)nc21 | >4 | >50 |  |
| CCn1cc(C(=O)O)c(=O)c2cnc(N3CCN(C(=O)Nc4ccccc4)CC3)nc21 | >4 |  | inhibition [5]: inactive; Ratio [6]: 1.1; inhibition (Escherichia coli): inactive |
| O=C(O)c1cn(C2CC2)c2cc(N3CCN(C(=O)Nc4ccccc4)CC3)c(F)cc2c1=O |  |  | inhibition [7]: inactive; inhibition [8]: inactive |
| O=C(O)c1cn(C2CC2)c2cc(N3CCN(C(=S)Nc4cc(Cl)cc(Cl)c4)CC3)c(F)cc2c1=O | >3 | 2 - 5 |  |
| CCn1cc(C(=O)O)c(=O)c2cnc(N3CCN(C(=S)Nc4cccc(C(F)(F)F)c4)CC3)nc21 | >4 | >10 | inhibition [5]: inactive; Activity_index (Staphylococcus aureus [9]): 2.2; Ratio [6]: 1.1; Activity_index (Staphylococcus aureus [10]): 1.8; inhibition (Escherichia coli): inactive |
| CCn1cc(C(=O)O)c(=O)c2cnc(N3CCN(C(=S)Nc4cccc(F)c4)CC3)nc21 | >4 | >10 |  |
| CCn1cc(C(=O)O)c(=O)c2cnc(N3CCN(C(=S)Nc4cccc(Cl)c4)CC3)nc21 | >4 | >10 | inhibition [5]: inactive; Activity_index (Staphylococcus aureus [11]): 2; Activity_index (Staphylococcus aureus [12]): 2.2; Ratio [6]: 1.1 |
| O=C(O)c1cn(C2CC2)c2cc(N3CCN(C(=S)Nc4cccc([N+](=O)[O-])c4)CC3)c(F)cc2c1=O | >4 |  |  |
| O=C(O)c1cn(C2CC2)c2cc(N3CCN(C(=S)Nc4ccc(C(F)(F)F)cc4)CC3)c(F)cc2c1=O | >3 | 2 - 5 | inhibition [5]: inactive; inhibition [7]: Active; Ratio [6]: 1.2; Activity_index (Staphylococcus aureus [10]): 2.9; inhibition [4]: Active; inhibition (Escherichia coli): inactive; inhibition [8]: Active; inhibition [13]: Active |
| O=C(O)c1cn(C2CC2)c2cc(N3CCN(C(=S)Nc4cc(C(F)(F)F)cc(C(F)(F)F)c4)CC3)c(F)cc2c1=O | >4 |  |  |
| O=C(O)c1cn(C2CC2)c2cc(N3CCN(C(=S)Nc4cccc(F)c4)CC3)c(F)cc2c1=O | >3 | 2 - 5 |  |
| CCn1cc(C(=O)O)c(=O)c2cnc(N3CCN(C(=S)Nc4ccc(C(F)(F)F)cc4)CC3)nc21 | >4 | >10 |  |
